ChEMBL document CHEMBL5346918, “Design, synthesis and biological evaluation of Nucleosidic CD99 inhibitors that selectively reduce Ewing sarcoma viability” (Eur J Med Chem, 2023)
Active and inactive are the calls of the source.

Legend:
[1] = Cytotoxicity against human A4573 cells assessed as reduction in cell viability incubated for 48 hrs by CellTiter-Blue reagent based […] assay; type: functional; conditions: A4573, 48 h
Method in brief: (§1)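 Cells seeded and grown to 60–80% confluency (usually 18–24 h), then treated 48 h with a range of concentrations prepared in each line's medium. CellTiter-Blue reagent added at the end of treatment and incubated 3–5 h at 37 °C, 5% CO₂. Fluorescence read at 560 nm excitation and 590 nm emission. IC50 from nonlinear regression, log(inhibitor) vs. normalized response.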

[2] = test system: TC-32; experiment: Cytotoxicity against human TC-32 cells assessed as reduction in cell viability incubated for 48 hrs by CellTiter-Blue reagent based […] assay; type: functional; conditions: TC-32, 48 h; method in brief: as §1
[3] = Cytotoxicity against human TC71 cells assessed as reduction in cell viability incubated for 48 hrs by CellTiter-Blue reagent based […] assay; type: functional; conditions: TC-71, 48 h; method in brief: as §1
[4] = test system: SAOS-2; experiment: Cytotoxicity against human SAOS-2 cells assessed as reduction in cell viability incubated for 48 hrs by CellTiter-Blue reagent based […] assay; type: functional; conditions: SAOS-2, 48 h; method in brief: as §1
[5] = test system: U2OS; experiment: Cytotoxicity against human U2OS cells assessed as reduction in cell viability incubated for 48 hrs by CellTiter-Blue reagent based […] assay; type: functional; method in brief: as §1
[6] = Cytotoxicity against human COG-E-352 cells assessed as reduction in cell viability incubated for 48 hrs by CellTiter-Blue reagent based […] assay; type: functional; conditions: COG-E-352, 48 h
Method in brief: (§2)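 Cells grown in their own media at 37 °C, 5% CO2, mycoplasma-tested. At 60–80% confluency, treated 48 h with a range of concentrations made in medium. CellTiter-Blue added for 3–5 h at 37 °C, fluorescence read at ex 560/em 590 nm. IC50 from nonlinear regression (log(inhibitor) vs normalized response); mean ± SD of duplicate or triplicate determinations.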

[7] = Cytotoxicity against human MHH-ES cells assessed as reduction in cell viability incubated for 48 hrs by CellTiter-Blue reagent based […] assay; type: functional
[8] = Cytotoxicity against human SK-ES cells assessed as reduction in cell viability incubated for 48 hrs by CellTiter-Blue reagent based […] assay; type: functional; method in brief: as §2
[9] = Cytotoxicity against human STA-ET-7.2 cells assessed as reduction in cell viability incubated for 48 hrs by CellTiter-Blue reagent based […] assay; type: functional; conditions: STA-ET-7.2, 48 h
[10] = test system: RD; experiment: Cytotoxicity against human RD cells assessed as reduction in cell viability incubated for 48 hrs by CellTiter-Blue reagent based […] assay; type: functional; method in brief: as §2
[11] = test system: SJRH30; experiment: Cytotoxicity against human Rh30 cells assessed as reduction in cell viability incubated for 48 hrs by CellTiter-Blue reagent based […] assay; type: functional; conditions: SJRH30, 48 h
[12] = test system: 143B; experiment: Cytotoxicity against human 143B cells assessed as reduction in cell viability incubated for 48 hrs by CellTiter-Blue reagent based […] assay; type: functional; method in brief: as §2
[13] = test system: HOS; experiment: Cytotoxicity against human HOS cells assessed as reduction in cell viability incubated for 48 hrs by CellTiter-Blue reagent based […]; type: functional; method in brief: as §2
[14] = Cytotoxicity against human MG-63.3 cells assessed as reduction in cell viability incubated for 48 hrs by CellTiter-Blue reagent based […] assay; type: functional; conditions: MG-63.3, 48 h; method in brief: as §2
[15] = test system: A 172; experiment: Cytotoxicity against human A-172 cells assessed as reduction in cell viability incubated for 48 hrs by CellTiter-Blue reagent based […] assay; type: functional; conditions: A 172, 48 h; method in brief: as §2
[16] = test system: U-87 MG; experiment: Cytotoxicity against human U-87 MG cells assessed as reduction in cell viability incubated for 48 hrs by CellTiter-Blue reagent based […] assay; type: functional, U-87MG ATCC; method in brief: as §2
[17] = test system: A549; experiment: Cytotoxicity against human A549 cells assessed as reduction in cell viability incubated for 48 hrs by CellTiter-Blue reagent based […] assay; type: functional; conditions: A549, 48 h
[18] = Cytotoxicity against human HEK293 cells assessed as reduction in cell viability incubated for 48 hrs by CellTiter-Blue reagent based […] assay; type: toxicity; method in brief: as §2
[19] = test system: HeLa; experiment: Cytotoxicity against human HeLa cells assessed as reduction in cell viability incubated for 48 hrs by CellTiter-Blue reagent based […] assay; type: functional; method in brief: as §2
[20] = test system: PC-3; experiment: Cytotoxicity against human PC-3 cells assessed as reduction in cell viability incubated for 48 hrs by CellTiter-Blue reagent based […] assay; type: functional; conditions: PC-3, 48 h; method in brief: as §2
[21] = molecular target: T1, CD99 antigen (Homo sapiens, UniProt P14209); experiment: Binding affinity to N-terminal biotin-tagged recombinant human CD99 extracellular domain (23 to 122 residues) expressed in Escherichia coli BL21(DE3) by surface plasmon resonance analysis
T1 sequence (P14209 whole entry): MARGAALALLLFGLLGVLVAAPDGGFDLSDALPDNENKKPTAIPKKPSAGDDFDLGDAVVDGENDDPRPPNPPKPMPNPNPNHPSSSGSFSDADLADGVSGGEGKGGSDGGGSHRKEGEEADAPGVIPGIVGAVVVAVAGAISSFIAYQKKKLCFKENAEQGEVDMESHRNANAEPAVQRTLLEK
Method in brief: (§3)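 Bacterially expressed recombinant CD99 extracellular domain amine-coupled to CM5 chip (10 mM sodium acetate pH 4.0, ~3500 RU). Analytes injected at various concentrations in PBS-P pH 7.4 + 1% DMSO at 50 μL/min. Contact time 60 s, dissociation 300 s, regeneration with 15 s H3PO4 pulse. Duplicate injections; sensorgrams fitted to 1:1 kinetic model.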

[22] = molecular target: T2, CD99 antigen (Homo sapiens) (UniProt P14209); experiment: Binding affinity to N-terminal biotin-tagged recombinant human CD99 extracellular domain (23 to 122 residues) expressed in Escherichia coli BL21(DE3) assessed as association rate constant by surface plasmon resonance analysis; method in brief: as §3
T2 sequence (whole entry): T1 sequence (P14209 whole entry)

[23] = molecular target: T1, CD99 antigen; experiment: Binding affinity to N-terminal biotin-tagged recombinant human CD99 extracellular domain (23 to 122 residues) expressed in Escherichia coli BL21(DE3) assessed as dissociation rate constant by surface plasmon resonance analysis; method in brief: as §3
[24] = molecular target: T2, CD99 antigen (Homo sapiens); experiment: Binding affinity to CD99 in human TC71 cells assessed as protein stabilization at 80 uM incubated for 30 mins and measured at 51 to 99 degC by CETSA analysis; type: cell-based
Method in brief: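 TC-71 cell lysate mixed with compound at 80 μM final, aliquots heated at various temperatures; thermally stable CD99 remaining in solution detected by western blot with anti-CD99 antibody and quantified by densitometry relative to untreated lysate.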

[25] = test system: TC-32; experiment: Induction of apoptosis in human TC-32 cells assessed as PARP cleavage at 4 to 16 uM incubated for 48 hrs by western blot analysis; type: functional, cell-based; conditions: dose 4-16 µM
Method in brief: (§4)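 TC-32 cells treated 48 h at 4, 8 or 16 μM; total lysates immunoblotted for cleaved PARP and cleaved caspase 3, actin as loading and normalization control; ECL imaging with densitometry.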

[26] = test system: TC-32; experiment: Induction of apoptosis in human TC-32 cells assessed as caspase-3 cleavage at 4 to 16 uM incubated for 48 hrs by western blot analysis; type: functional, cell-based; conditions: dose 4-16 µM; method in brief: as §4
[27] = test system: U2OS; experiment: Induction of apoptosis in human U2OS cells assessed as PARP cleavage at 4 to 16 uM incubated for 48 hrs by western blot analysis; type: functional, cell-based; conditions: dose 4-16 µM
Method in brief: (§5)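 U-2 OS cells treated 48 h at 4, 8 or 16 μM; total lysates immunoblotted for cleaved PARP and cleaved caspase 3, actin as loading and normalization control.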

[28] = test system: U2OS; experiment: Induction of apoptosis in human U2OS cells assessed as caspase-3 cleavage at 4 to 16 uM incubated for 48 hrs by western blot analysis; type: functional, cell-based; conditions: dose 4-16 µM; method in brief: as §5
[29] = test system: TC-32; experiment: Induction of apoptosis in human TC-32 cells assessed as increase in hypodiploid subG1 population at 4 to 16 uM incubated for 48 hrs by propidium iodide staining based flow cytometry; type: functional, cell-based; conditions: dose 4-16 µM
Method in brief: (§6)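 Cells treated 48 h at 4, 8 or 16 μM, then adherent and floating cells pooled, fixed in ice-cold 70% ethanol 1 h, treated with RNase A 100 μg/mL, stained with propidium iodide 50 μg/mL for 1 h on ice. Sub-G1 fraction measured by flow cytometry.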

[30] = test system: U2OS; experiment: Induction of apoptosis in human U2OS cells assessed as increase in hypodiploid subG1 population at 4 to 16 uM incubated for 48 hrs by propidium iodide staining based flow cytometry; type: functional, cell-based; conditions: dose 4-16 µM; method in brief: as §6

Nc1nc(Cl)nc2c1ncn2[C@@H]1O[C@H](COC(C(=O)O)C(=O)O)[C@@H](O)[C@@H]1F
> 341 µM: IC50 [11] | IC50 [12] | IC50 [14] | IC50 [15] | IC50 at 48 h [18]
2467 10^-6/s: Kd [23]
27 µM: IC50 [1] | IC50 [2] | IC50 [6] | IC50 [7] | IC50 [8] | IC50 [9]
active: Activity [24] | Activity [25] | Activity [26] | Activity [29]
5.17 µM: IC50 [3]
≥ 400 µM: IC50 [4] | IC50 [5]
1.5 µM: Kd [21]
1700 M⁻¹ s⁻¹: Ka [22]
inactive: Activity [27] | Activity [28] | Activity [30]
> 400 µM: IC50 [10] | IC50 [13] | IC50 [16] | IC50 [17] | IC50 [19] | IC50 [20]
